These results are taken from ChEMBL document CHEMBL3352174, “Identification of a New RXRα Antagonist Targeting the Coregulator-Binding Site” (ACS Med Chem Lett, 2014).

Structures are written as SMILES. Active and inactive are the calls of the source. The calls are words filed in the database; no cut-off is given here.

For assay [1], the target named is T1, Retinoic acid receptor RXR-alpha (Homo sapiens) (UniProt P19793).
T1 sequence (whole entry): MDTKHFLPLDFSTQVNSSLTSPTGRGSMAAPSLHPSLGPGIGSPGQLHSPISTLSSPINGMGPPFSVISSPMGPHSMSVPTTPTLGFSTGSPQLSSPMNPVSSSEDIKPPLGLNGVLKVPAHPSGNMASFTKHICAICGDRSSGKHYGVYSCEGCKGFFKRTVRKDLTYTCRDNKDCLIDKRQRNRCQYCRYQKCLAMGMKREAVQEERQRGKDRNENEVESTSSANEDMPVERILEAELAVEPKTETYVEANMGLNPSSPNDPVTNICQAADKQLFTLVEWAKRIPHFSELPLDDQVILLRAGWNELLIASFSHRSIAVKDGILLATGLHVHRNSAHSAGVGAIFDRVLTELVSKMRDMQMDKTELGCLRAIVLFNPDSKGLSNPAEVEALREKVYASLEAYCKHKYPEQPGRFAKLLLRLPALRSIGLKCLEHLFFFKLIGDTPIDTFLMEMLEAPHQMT
Kind of assay: Antagonist activity against RXRalpha in TNFalpha-stimulated human PC3 cells assessed as inhibition of AKT phosphorylation at 5 and 10 uM pre-treated for 24 hrs before TNFalpha addition by Western blotting method. The assay is classed as cell-based. As to conditions: PC-3.

Assay [2] deals with T1, Retinoic acid receptor RXR-alpha (Homo sapiens). Kind of assay: Antagonist activity against RXRalpha in human colon cancer cells assessed as inhibition of AKT phosphorylation at 5 and 10 uM after 24 hrs by Western blotting method. It counts as cell-based. As to conditions: Cancer cell lines. In general terms: A western blot detects proteins with antibodies after separation by electrophoresis.

The target is the same in assay [3]. The assay can be described thus: Antagonist activity against RXRalpha in human pancreatic cancer cells assessed as inhibition of AKT phosphorylation at 5 and 10 uM after 24 hrs by Western blotting method. As to conditions: Cancer cell lines. The assay is classed as cell-based.
For assay [4], the system named is A549. Kind of assay: Induction of apoptosis in TNFalpha-stimulated human A549 cells assessed as PARP cleavage at 5 and 10 uM pre-treated for 24 hrs before TNFalpha addition in presence of RXRalpha siRNA by immunoblotting method. The assay is classed as functional, cell-based. A digest of the protocol:
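A549 cells were transfected with RXRα siRNA or control siRNA for 48 h. They were then treated with compound for 24 h, followed by TNFα (20 ng/mL) for 30 min. Lysates were analyzed by Western blot for AKT activation and PARP cleavage.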

Assay [5] concerns the target T2, Glucocorticoid receptor (Homo sapiens) (UniProt P04150).
T2 sequence (whole entry): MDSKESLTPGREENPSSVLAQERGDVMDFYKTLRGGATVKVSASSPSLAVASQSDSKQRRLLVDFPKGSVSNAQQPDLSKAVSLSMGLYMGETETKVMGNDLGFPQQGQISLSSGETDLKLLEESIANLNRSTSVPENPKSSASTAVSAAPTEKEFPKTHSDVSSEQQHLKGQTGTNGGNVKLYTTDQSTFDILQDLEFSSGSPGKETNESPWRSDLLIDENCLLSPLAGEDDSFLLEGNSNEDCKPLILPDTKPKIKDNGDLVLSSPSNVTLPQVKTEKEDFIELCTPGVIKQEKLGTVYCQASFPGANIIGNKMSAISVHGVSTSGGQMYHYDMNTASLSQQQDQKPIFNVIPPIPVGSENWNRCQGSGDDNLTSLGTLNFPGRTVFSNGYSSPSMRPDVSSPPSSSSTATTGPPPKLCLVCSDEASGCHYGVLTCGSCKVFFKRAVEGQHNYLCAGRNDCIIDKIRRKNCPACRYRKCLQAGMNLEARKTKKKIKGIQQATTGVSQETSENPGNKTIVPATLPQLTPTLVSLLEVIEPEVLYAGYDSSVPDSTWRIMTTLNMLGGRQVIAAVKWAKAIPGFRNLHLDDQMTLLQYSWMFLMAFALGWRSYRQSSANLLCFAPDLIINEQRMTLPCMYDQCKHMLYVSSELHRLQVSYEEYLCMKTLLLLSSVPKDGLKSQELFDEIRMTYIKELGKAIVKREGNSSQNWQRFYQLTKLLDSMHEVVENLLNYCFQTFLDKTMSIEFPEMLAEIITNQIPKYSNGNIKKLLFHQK
The assay can be described thus: Antagonist activity against GRalpha ligand binding domain (unknown origin) expressed in human MCF7 cells assessed as inhibition of dexamethasone-induced receptor transactivation at 10 uM after 18 hrs by luciferase reporter gene based mammalian one-hybrid assay. It counts as cell-based. In general terms: Reporter assays use an easily measured gene product as a stand-in for the process of interest.

The target in assay [6] is T3, Retinoic acid receptor gamma (Homo sapiens) (UniProt P13631).
T3 sequence (whole entry): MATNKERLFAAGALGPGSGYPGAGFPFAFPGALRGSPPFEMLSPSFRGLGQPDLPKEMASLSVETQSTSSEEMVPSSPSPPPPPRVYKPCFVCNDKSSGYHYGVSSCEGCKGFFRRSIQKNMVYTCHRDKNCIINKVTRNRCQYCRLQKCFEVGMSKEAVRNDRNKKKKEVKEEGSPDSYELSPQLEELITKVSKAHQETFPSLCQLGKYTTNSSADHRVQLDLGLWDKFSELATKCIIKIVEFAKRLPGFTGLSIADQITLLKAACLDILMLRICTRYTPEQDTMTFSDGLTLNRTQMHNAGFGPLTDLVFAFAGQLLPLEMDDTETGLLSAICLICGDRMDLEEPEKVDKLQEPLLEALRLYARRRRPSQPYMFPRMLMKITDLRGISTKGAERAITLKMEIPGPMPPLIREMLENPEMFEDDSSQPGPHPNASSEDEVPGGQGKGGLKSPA
The assay can be described thus: Antagonist activity against RARgamma ligand binding domain (unknown origin) expressed in human MCF7 cells assessed as inhibition of ATRA-induced receptor transactivation at 10 uM after 18 hrs by luciferase reporter gene based mammalian one-hybrid assay. The assay is classed as cell-based. The essentials:
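MCF-7 cells co-transfected with pG5-Luc and the pBind-LBD fusion: Nur77, RARγ or ER. Agonists were all-trans-RA 10⁻⁷ M for RARγ and Nur77, and propyl pyrazole triol 10 μM for ER. Compound at 10 μM for 18 h. Dual-luciferase read-out normalized to Renilla. Mean ± SD.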

For assay [7], the target named is T1, Retinoic acid receptor RXR-alpha (Homo sapiens). The assay can be described thus: Antagonist activity against RXRalpha in TNFalpha-stimulated human A549 cells assessed as inhibition of AKT phosphorylation at 5 and 10 uM pre-treated for 24 hrs before TNFalpha addition by Western blotting method. It counts as cell-based. The essentials:
(§1)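 A549 or HepG2 cells were exposed to compound for 24 h, then with or without TNFα (20 ng/mL) for 30 min more. Lysates were immunoblotted for AKT activation. One of three to five similar experiments shown.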

Assay [8] has the same target. Kind of assay: Antagonist activity against RXRalpha in TNFalpha-stimulated human HepG2 cells assessed as inhibition of AKT phosphorylation at 5 and 10 uM pre-treated for 24 hrs before TNFalpha addition by Western blotting method. The assay is classed as cell-based. The essentials: as §1
For assay [9] the target is unchanged. Kind of assay: Antagonist activity against RXRalpha in human A549 cells assessed as inhibition of AKT phosphorylation at 5 and 10 uM after 24 hrs by Western blotting method. It counts as cell-based. A digest of the protocol: as §1
Assay [10] concerns the target Retinoic acid receptor gamma (Homo sapiens) (UniProt P13631). The assay can be described thus: Antagonist activity against RARgamma ligand binding domain (unknown origin) expressed in human MCF7 cells assessed as inhibition of ATRA-induced receptor transactivation at 10 uM after 18 hrs by luciferase reporter gene based mammalian one-hybrid assay.

For `Cc1cc(=O)oc2c(/C=N/NC(=O)CSc3nc4ccccc4s3)c(O)ccc12`, the inhibition result in assay [1], in assay [2], in [3], in assay [6], in assay [7] and in assay [8] was “Active” each time. In addition, the inhibition entry in assay [10] is “Active”. For the same compound, the result in assay [4] was inactive. For the same compound, the inhibition entry in assay [5] is “inactive”. Also, the inhibition result in assay [9] was “Dose-dependent effect”.
